# Laboratory results: ChEMBL document CHEMBL4138245, “Design and synthesis of novel quinacrine-[1,3]-thiazinan-4-one hybrids for their anti-breast cancer activity” (Eur J Med Chem, 2018)
# Activity calls are given as the source filed them. The calls are words filed in the database; no cut-off is given here.
# Assays:
# MCF7 [1] = experiment: Antiproliferative activity against human MCF7 cells after 48 hrs by SRB assay; type: functional, cell-based; settings: MCF7, 48 h
# Summary of the method: (§1)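 SRB assay: 5,000-10,000 cells/well plated, 24 h at 37 °C/5% CO2 before drug; seven concentrations from 100 μM down (two- to ten-fold serial dilutions, DMSO ≤0.1% final) for 48 h; TCA fixation (10% final, 60 min, 4 °C), 0.4% SRB in 1% acetic acid, solubilized in 10 mM Tris base, absorbance 515-564 nm; growth = (Ti−Tz)/(C−Tz)×100; IC50 from sigmoidal variable-slope fit; triplicates, ≥2 independent experiments.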
# 184B5 = experiment: Antiproliferative activity against human 184B5 cells after 48 hrs by SRB assay; type: cell-based; settings: 184B5, 48 h; summary of the method: as §1
# MDA-MB-231 [2] = experiment: Potency index, ratio of cisplatin IC50 to compound IC50 for antiproliferative activity against human MDA-MB-231 cells; type: functional
# BT-474 = experiment: Antiproliferative activity against human BT474 cells assessed as compound concentration required to show complete inhibition of cell viability up to 96 hrs by SRB assay; type: functional
# SK-BR-3 = experiment: Antiproliferative activity against human SK-BR-3 cells assessed as compound concentration required to show complete inhibition of cell viability up to 96 hrs by SRB assay; type: functional
# MDA-MB-453 = experiment: Antiproliferative activity against human MDA-MB-453 cells assessed as compound concentration required to show complete inhibition of cell viability up to 96 hrs by SRB assay; type: functional
# MDA-MB-468 = experiment: Antiproliferative activity against human MDA-MB-468 cells assessed as compound concentration required to show complete inhibition of cell viability up to 96 hrs by SRB assay; type: functional
# NCI-H1975 = experiment: Antiproliferative activity against human NCI-H1975 cells assessed as compound concentration required to show complete inhibition of cell viability up to 96 hrs by SRB assay; type: functional
# MCF-10A = experiment: Antiproliferative activity against human MCF10A cells at 1 to 2 uM up to 96 hrs by SRB assay; type: cell-based
# MCF7 [3] = experiment: Cell cycle arrest in human MCF7 cells assessed as accumulation at S phase at 2 uM after 48 hrs by propidium iodide staining based flow cytometry; type: functional
# Summary of the method: (§2)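 MCF7, MDA-MB231 and non-cancer 184B5 breast cells exposed to 2 μM for 48 h, then cell-cycle analysis by flow cytometry; duplicates, repeated three times.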
# MDA-MB-231 [4] = experiment: Cell cycle arrest in human MDA-MB-231 cells assessed as accumulation at S phase at 2 uM after 48 hrs by propidium iodide staining based flow cytometry; type: functional; summary of the method: as §2
# MDA-MB-231 [5] = experiment: Cell cycle arrest in human MDA-MB-231 cells assessed as accumulation at sub-G1 phase at 2 uM after 48 hrs by propidium iodide staining based flow cytometry; type: functional; summary of the method: as §2
# MCF7 [6] = experiment: Cell cycle arrest in human MCF7 cells assessed as DNA content at 2 uM after 6 hrs by BrdU incorporation assay (reference value: 31.6%); type: functional
# MCF7 [7] = experiment: Cell cycle arrest in human MCF7 cells assessed as DNA content at 2 uM after 12 hrs by BrdU incorporation assay (reference value: 20.7%); type: functional
# MCF7 [8] = experiment: Cell cycle arrest in human MCF7 cells assessed as DNA content at 2 uM after 48 hrs by BrdU incorporation assay (reference value: 29.4%); type: functional
# MDA-MB-231 [9] = experiment: Inhibition of DNA replication in human MDA-MB-231 cells assessed as EdU incorporation at 2 uM pretreated for 48 hrs followed by EdU addition at final 45 mins of 48 hrs incubation time (reference value: 45 to 63%); type: functional; design: scale not given: the % may be the effect or the level left
# MCF7 [10] = experiment: Induction of DNA damage in human MCF7 cells assessed as increase in gammaH2Ax level at 2 uM after 24 to 48 hrs by Western blot method; type: functional, cell-based
# [11] = biological target: T1, Serine/threonine-protein kinase Chk1 (Homo sapiens) (UniProt O14757); experiment: Induction of CHK1 phosphorylation at S298 residue in human MCF7 cells at 2 uM after 12 to 48 hrs by Western blot method; type: cell-based
# T1 sequence (whole entry): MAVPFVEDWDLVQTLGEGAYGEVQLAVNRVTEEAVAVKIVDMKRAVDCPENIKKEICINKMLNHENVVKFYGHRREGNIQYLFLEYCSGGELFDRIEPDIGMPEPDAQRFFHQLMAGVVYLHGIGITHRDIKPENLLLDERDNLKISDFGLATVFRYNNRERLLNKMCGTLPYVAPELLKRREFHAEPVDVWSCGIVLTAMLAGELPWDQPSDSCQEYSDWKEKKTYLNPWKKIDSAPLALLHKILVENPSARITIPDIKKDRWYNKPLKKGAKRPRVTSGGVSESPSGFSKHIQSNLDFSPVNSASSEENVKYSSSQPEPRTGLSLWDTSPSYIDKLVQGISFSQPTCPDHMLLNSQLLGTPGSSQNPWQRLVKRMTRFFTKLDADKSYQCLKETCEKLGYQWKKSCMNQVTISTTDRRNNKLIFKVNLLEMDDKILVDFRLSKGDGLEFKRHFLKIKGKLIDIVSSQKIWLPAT
# [12] = biological target: Serine/threonine-protein kinase mTOR (Homo sapiens) (UniProt P42345); experiment: Inhibition of mTOR pathway in human MCF7 cells assessed as reduction in S6K phosphorylation at Thr389 residue at 2 uM after 6 hrs by Western blot method; type: cell-based
# [13] = biological target: Serine/threonine-protein kinase mTOR (Homo sapiens) (UniProt P42345); experiment: Inhibition of mTOR pathway in human MCF7 cells assessed as reduction in S6K phosphorylation at Thr389 residue at 2 uM after 24 hrs by Western blot method; type: cell-based
# [14] = Selectivity index, ratio of compound concentration for cell killing activity in human MCF10A cells to compound concentration for cell killing activity in human BT474 cells; type: toxicity, cell-based; settings: MCF10A cells versus BT474 cells, read-out: Selectivity Index
# [15] = Selectivity index, ratio of compound concentration for cell killing activity in human MCF10A cells to compound concentration for cell killing activity in human CAMA1 cells; type: toxicity, cell-based; settings: MCF10A cells versus CAMA1 cells, read-out: Selectivity Index
# [16] = Selectivity index, ratio of compound concentration for cell killing activity in human MCF10A cells to compound concentration for cell killing activity in human MDA-MB-453 cells; type: toxicity, cell-based; settings: MCF10A cells versus MDA-MB-453 cells, read-out: Selectivity Index
# [17] = Selectivity index, ratio of compound concentration for cell killing activity in human 184B5 cells to compound concentration for cell killing activity in human MCF7 cells; type: toxicity, cell-based; settings: 184B5 cells versus MCF7 cells, read-out: Selectivity Index
# [18] = Selectivity index, ratio of compound concentration for cell killing activity in human 184B5 cells to compound concentration for cell killing activity in human BT474 cells; type: toxicity, cell-based; settings: 184B5 cells versus BT474 cells, read-out: Selectivity Index
# [19] = Selectivity index, ratio of compound concentration for cell killing activity in human 184B5 cells to compound concentration for cell killing activity in human CAMA1 cells; type: toxicity, cell-based; settings: 184B5 cells versus CAMA1 cells, read-out: Selectivity Index
# [20] = Selectivity index, ratio of compound concentration for cell killing activity in human 184B5 cells to compound concentration for cell killing activity in human LNCAP cells; type: toxicity, cell-based; settings: 184B5 cells versus LNCAP cells, read-out: Selectivity Index
smiles,measurement,setting,value
COc1ccc2nc3cc(Cl)ccc3c(NCCCN3C(=O)CCSC3c3cccs3)c2c1 (configuration not stated),IC50,MCF7 [1],690 nM
same,IC50,184B5,4960 nM
same,Ratio IC50,MDA-MB-231 [2],8.4
same,Activity,BT-474,1 µM
same,Activity,SK-BR-3,2 µM
same,Activity,MDA-MB-453,2 µM
same,Activity,MDA-MB-468,2 µM
same,Activity,NCI-H1975,2 µM
same,Activity,MCF-10A,Non-Toxic
same,Activity,MCF7 [3],Active
same,Activity,MDA-MB-231 [4],Active
same,Activity,MDA-MB-231 [5],Active
same,Activity,MCF7 [6],3.7%
same,Activity,MCF7 [7],8.7%
same,Activity,MCF7 [8],0.9%
same,Activity,MDA-MB-231 [9],10%
same,Activity,MCF7 [10],inactive
same,Activity,[11],inactive
same,inhibition,[12],inactive
same,inhibition,[13],Active
same,selectivity ratio,[14],3 to 6
same,selectivity ratio,[15],3 to 6
same,selectivity ratio,[16],3 to 6
same,selectivity ratio,[17],3 to 6
same,selectivity ratio,[18],3 to 6
same,selectivity ratio,[19],3 to 6
same,selectivity ratio,[20],3 to 6
